4 molecules from ChEMBL document CHEMBL1154251, “Yeast glycogen synthase kinase-3beta pathway inhibitors from an organic extract of Streptomyces sp” (J Nat Prod, 2009) can be followed below.

Calls of active or inactive are those of the source. The calls are words filed in the database; no cut-off is given here.

Sequence of Glycogen synthase kinase-3 beta (Homo sapiens) (P49841 whole entry, looked up, the tested form may be a part): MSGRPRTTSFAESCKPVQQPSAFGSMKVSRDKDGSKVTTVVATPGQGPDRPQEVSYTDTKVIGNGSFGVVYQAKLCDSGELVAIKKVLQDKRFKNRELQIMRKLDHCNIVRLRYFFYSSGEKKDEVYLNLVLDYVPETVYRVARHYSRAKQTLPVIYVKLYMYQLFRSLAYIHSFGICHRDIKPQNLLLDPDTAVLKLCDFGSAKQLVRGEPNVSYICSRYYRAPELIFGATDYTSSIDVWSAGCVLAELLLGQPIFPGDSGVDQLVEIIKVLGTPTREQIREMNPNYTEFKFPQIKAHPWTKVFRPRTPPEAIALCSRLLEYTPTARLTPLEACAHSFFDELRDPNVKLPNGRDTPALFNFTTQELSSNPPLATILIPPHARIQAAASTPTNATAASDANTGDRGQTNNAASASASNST

One assay concerns the target Glycogen synthase kinase-3 beta (Homo sapiens) (UniProt P49841). Description: Inhibition of GSK3-beta expressed in H10075 yeast assessed as growth inhibition at 5 ug/disk after 72 hrs at 24 degreeC by disc diffusion method. On the technique in general: Agar diffusion results depend on both activity and mobility in agar.
As for `C[C@@H]1C[C@@H]([C@H](O)CC2CC(=O)NC(=O)C2)C(=O)[C@@H](C)C1`, the inhibition zone (IZ) came to 30 mm.

For `CC/C=C(\C)C(=O)CC(O)CC1CC(=O)NC(=O)C1` (stereo not given), the “inhibition zone (IZ)” value is “inactive”.

With `C[C@H]1C[C@H](C)C(=O)[C@@H]([C@H](O)CC2CC(=O)NC(=O)C2)C1`, the inhibition zone (IZ) was 12 mm.

`Cn1sc(=O)n(Cc2ccccc2)c1=O`: the inhibition zone (IZ) was determined as 8 mm.

A further assay shares this target. Description: Inhibition of GSK3-beta expressed in H10075 yeast assessed as growth inhibition at 5 ug/disk after 72 hrs at 37 degreeC by disc diffusion method. In a few lines: (§1)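 Yeast gsk-3 null strain H10075 (mck1 mds1 mrk1 yol128c disrupted) carrying cloned human GSK-3β on pKT10; grown 2 days at 37 °C in SC minus uracil, then seeded into SC minus uracil agar pH 5.6. Compounds applied on filter disks (20, 10, 5, 2.5 µg per disk); plates incubated 72 h at 25 and 37 °C; zone of inhibition diameter read; duplicate.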
With `C[C@@H]1C[C@@H]([C@H](O)CC2CC(=O)NC(=O)C2)C(=O)[C@@H](C)C1`, the inhibition zone (IZ) came to 48 mm.

Regarding `CC/C=C(\C)C(=O)CC(O)CC1CC(=O)NC(=O)C1` (stereo not given), the inhibition zone (IZ) is 30 mm.

For `C[C@H]1C[C@H](C)C(=O)[C@@H]([C@H](O)CC2CC(=O)NC(=O)C2)C1`, the inhibition zone (IZ) was found to be 15 mm.

As for `Cn1sc(=O)n(Cc2ccccc2)c1=O`, the inhibition zone (IZ) came to 9 mm.

For another assay the target is unchanged. Description: Inhibition of GSK3-beta expressed in H10075 yeast assessed as growth inhibition at 20 ug/disk after 72 hrs at 25 degreeC by disc diffusion method. In outline:
as §1
`C[C@@H]1C[C@@H]([C@H](O)CC2CC(=O)NC(=O)C2)C(=O)[C@@H](C)C1`: the inhibition zone (IZ) was 36 mm.

In the case of `CC/C=C(\C)C(=O)CC(O)CC1CC(=O)NC(=O)C1` (stereo not given), the inhibition zone (IZ) is 10 mm.

Consider `C[C@H]1C[C@H](C)C(=O)[C@@H]([C@H](O)CC2CC(=O)NC(=O)C2)C1`, for which the inhibition zone (IZ) came out at 22 mm.

Turning to `Cn1sc(=O)n(Cc2ccccc2)c1=O`, the inhibition zone (IZ) was 10 mm.

The next assay shares this target. Description: Inhibition of GSK3-beta expressed in H10075 yeast assessed as growth inhibition at 2.5 ug/disk after 72 hrs at 24 degreeC by disc diffusion method.
On to `C[C@@H]1C[C@@H]([C@H](O)CC2CC(=O)NC(=O)C2)C(=O)[C@@H](C)C1`, for which the inhibition zone (IZ) turned out to be 25 mm.

For the molecule `CC/C=C(\C)C(=O)CC(O)CC1CC(=O)NC(=O)C1` (stereo not given), the “inhibition zone (IZ)” value is “inactive”.

Regarding `C[C@H]1C[C@H](C)C(=O)[C@@H]([C@H](O)CC2CC(=O)NC(=O)C2)C1`, the “inhibition zone (IZ)” value was “inactive”.

With `Cn1sc(=O)n(Cc2ccccc2)c1=O`, the “inhibition zone (IZ)” value is “inactive”.

Another assay has the same target. Description: Inhibition of GSK3-beta expressed in H10075 yeast assessed as growth inhibition at 10 ug/disk after 72 hrs at 37 degreeC by disc diffusion method. In outline: (§2)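 Yeast gsk-3 null strain H10075 (mck1, mds1, mrk1, yol128c disrupted) carrying pKT10-GSK-3β. Grown 2 days at 37 °C in SC minus uracil broth, then seeded into SC minus uracil agar, pH 5.6. Samples on filter disks, screened at 20 µg/disk, actives retested down to 2.5 µg/disk. Plates held 72 h at both 25 and 37 °C. Zone of inhibition read; duplicates.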
In the case of `CC/C=C(\C)C(=O)CC(O)CC1CC(=O)NC(=O)C1` (stereo not given), the inhibition zone (IZ) worked out at 34 mm.

On to `C[C@H]1C[C@H](C)C(=O)[C@@H]([C@H](O)CC2CC(=O)NC(=O)C2)C1`, for which the inhibition zone (IZ) amounted to 25 mm.

As to `Cn1sc(=O)n(Cc2ccccc2)c1=O`, the inhibition zone (IZ) was 10 mm.

The target is the same in a further assay. Description: Inhibition of GSK3-beta expressed in H10075 yeast assessed as growth inhibition at 20 ug/disk after 72 hrs at 37 degreeC by disc diffusion method. In outline: as §2
`CC/C=C(\C)C(=O)CC(O)CC1CC(=O)NC(=O)C1` (stereo not given): the inhibition zone (IZ) came out at 38 mm.

In the case of `C[C@H]1C[C@H](C)C(=O)[C@@H]([C@H](O)CC2CC(=O)NC(=O)C2)C1`, the inhibition zone (IZ) turned out to be 33 mm.

For `Cn1sc(=O)n(Cc2ccccc2)c1=O`, the inhibition zone (IZ) came out at 11 mm.

The next assay shares this target. Description: Inhibition of GSK3-beta expressed in H10075 yeast assessed as growth inhibition at 2.5 ug/disk after 72 hrs at 37 degreeC by disc diffusion method. In a few lines: as §1
For the molecule `C[C@@H]1C[C@@H]([C@H](O)CC2CC(=O)NC(=O)C2)C(=O)[C@@H](C)C1`, the inhibition zone (IZ) was 42 mm.

`CC/C=C(\C)C(=O)CC(O)CC1CC(=O)NC(=O)C1` (stereo not given): the inhibition zone (IZ) came to 28 mm.

Consider `C[C@H]1C[C@H](C)C(=O)[C@@H]([C@H](O)CC2CC(=O)NC(=O)C2)C1`, for which the “inhibition zone (IZ)” value is “inactive”.

`Cn1sc(=O)n(Cc2ccccc2)c1=O`: the “inhibition zone (IZ)” value was “inactive”.

The target is the same in the next assay. Description: Inhibition of GSK3-beta expressed in H10075 yeast assessed as growth inhibition at 10 ug/disk after 72 hrs at 24 degreeC by disc diffusion method.
For `C[C@@H]1C[C@@H]([C@H](O)CC2CC(=O)NC(=O)C2)C(=O)[C@@H](C)C1`, the inhibition zone (IZ) came out at 33 mm.

In the case of `CC/C=C(\C)C(=O)CC(O)CC1CC(=O)NC(=O)C1` (stereo not given), the “inhibition zone (IZ)” value was “inactive”.

As to `C[C@H]1C[C@H](C)C(=O)[C@@H]([C@H](O)CC2CC(=O)NC(=O)C2)C1`, the inhibition zone (IZ) stood at 16 mm.

Turning to `Cn1sc(=O)n(Cc2ccccc2)c1=O`, the inhibition zone (IZ) was 9 mm.
